According to ChEMBL document CHEMBL4196125, “Identification of N-Benzyl 3,5-Dinitrobenzamides Derived from PBTZ169 as Antitubercular Agents” (ACS Med Chem Lett, 2018):
Converted amounts (≈) assume the structure as drawn. The source made the active and inactive calls. The calls are words filed in the database; no cut-off is given here.

Tests used:
[1] = test system: Mycobacterium tuberculosis; assay: Antitubercular activity against drug-sensitive Mycobacterium tuberculosis H37Rv ATCC 27294 measured after 7 days by microplate alamar blue assay; type: functional; settings: for MIC90: H37Rv ATCC 27294, 168 h
Method in brief: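 Microplate Alamar Blue Assay against strain H37Rv ATCC27294. MIC is the lowest concentration giving more than 90% reduction in fluorescence relative to the mean of replicate bacterium-only controls.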

Mus musculus = assay: Acute toxicity in mouse assessed as survival at 500 mg/kg, po administered as single dose measured for 7 days; type: organism-based; settings: in vivo, 168 h
[2] = Half life in mouse at 50 mg/kg, po administered as single dose; type: ADME, organism-based; settings: in vivo
Method in brief: (§1)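 Mice (n = 3) received one oral 50 mg/kg dose; plasma levels were followed to derive T1/2 (h), Tmax (h), Cmax (ng/mL) and AUC0-∞ (h·ng/mL).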

[3] = Cmax in mouse at 50 mg/kg, po administered as single dose; type: ADME, organism-based; parameters: dose 50 mg/kg, route oral; settings: in vivo; method in brief: as §1
[4] = AUC (0 to infinity) in mouse at 50 mg/kg, po administered as single dose; type: ADME, organism-based; parameters: dose 50 mg/kg, route oral, time infinity; settings: in vivo; method in brief: as §1
[5] = Tmax in mouse at 50 mg/kg, po administered as single dose; type: ADME, organism-based; settings: in vivo; method in brief: as §1

CN1CCN(c2ccc(CNC(=O)c3cc([N+](=O)[O-])cc(C(F)(F)F)c3)cc2)CC1
MIC90 [1]: > 8 µg/mL

O=C(NCc1ccc(N2CCN(c3ccncc3)CC2)cc1)c1cc([N+](=O)[O-])cc([N+](=O)[O-])c1
MIC90 [1]: 2 µg/mL (≈ 4.32 µM)

O=C(NCc1ccc(N2CC3CCCCC3C2)cc1)c1cc([N+](=O)[O-])cc([N+](=O)[O-])c1 (stereo not drawn)
MIC90 [1]: 0.0625 µg/mL (≈ 0.147 µM) | Activity (Mus musculus): Non-Toxic

O=C(NCCN1CCN(CC2CCCCC2)CC1)c1cc([N+](=O)[O-])cc(C(F)(F)F)c1
MIC90 [1]: 0.0781 to 4 µg/mL (≈ 0.177 to 9.04 µM)

O=C(NCc1ccc(N2CCC(Oc3ccc(OC(F)(F)F)cc3)CC2)cc1)c1cc([N+](=O)[O-])cc([N+](=O)[O-])c1
MIC90 [1]: 0.5 µg/mL (≈ 0.892 µM)

CC(C)N1CCN(c2ccc(CNC(=O)c3cc([N+](=O)[O-])cc([N+](=O)[O-])c3)cc2)CC1
MIC90 [1]: 4 µg/mL (≈ 9.36 µM)

O=C(NCCNc1ccc([N+](=O)[O-])cc1)c1cc([N+](=O)[O-])cc(C(F)(F)F)c1
Activity [1]: Active

CN1CCN(c2ccc(CNC(=O)c3cc([N+](=O)[O-])cc([N+](=O)[O-])c3)cc2)CC1
MIC90 [1]: 4 µg/mL (≈ 10 µM)

O=C(NCCNc1ccc(Br)cc1)c1cc([N+](=O)[O-])cc(C(F)(F)F)c1
Activity [1]: Active

O=C(NCc1ccc(N2CCOCC2)cc1)c1cc([N+](=O)[O-])cc(C(F)(F)F)c1
MIC90 [1]: > 8 µg/mL

O=c1nc(N2CCN(CC3CCCCC3)CC2)sc2c([N+](=O)[O-])cc(C(F)(F)F)cc12 [MACOZINONE]
MIC90 [1]: 0.0625 µg/mL (≈ 0.137 µM)

O=C(NCc1ccc(N2CCOCC2)cc1)c1cc([N+](=O)[O-])cc([N+](=O)[O-])c1
MIC90 [1]: > 8 µg/mL

NNC(=O)c1ccncc1 [ISONIAZID]
MIC90 [1]: 0.0781 µg/mL (≈ 0.569 µM)

O=C(NCc1ccc(N2CCC(c3ccc(OC(F)(F)F)cc3)CC2)cc1)c1cc([N+](=O)[O-])cc(C(F)(F)F)c1
MIC90 [1]: 0.5 µg/mL (≈ 0.881 µM)

CC(C)N1CCN(c2ccc(CNC(=O)c3cc([N+](=O)[O-])cc(C(F)(F)F)c3)cc2)CC1
MIC90 [1]: 8 µg/mL (≈ 17.8 µM)

O=C(NCc1ccc(N2CC3CCCCC3C2)cc1)c1cc([N+](=O)[O-])cc(C(F)(F)F)c1 (stereo not drawn)
MIC90 [1]: 0.5 µg/mL (≈ 1.12 µM)

O=C(NCc1ccc(N2CCC(c3ccc(OC(F)(F)F)cc3)CC2)cc1)c1cc([N+](=O)[O-])cc([N+](=O)[O-])c1
half-life [2]: 5.52 h | MIC90 [1]: 0.0625 µg/mL (≈ 0.115 µM) | Cmax [3]: 366 ng/mL | Activity (Mus musculus): Non-Toxic | AUC(0-inf) [4]: 3260 ng·h/mL | Tmax [5]: 0.83 h

O=C(NCc1ccc(N2CCC(Oc3ccc(OC(F)(F)F)cc3)CC2)cc1)c1cc([N+](=O)[O-])cc(C(F)(F)F)c1
MIC90 [1]: 2 µg/mL (≈ 3.43 µM)

COc1ccc(OCCNC(=O)c2cc([N+](=O)[O-])cc(C(F)(F)F)c2)cc1
MIC90 [1]: 1 µg/mL (≈ 2.6 µM)

O=C(NCc1ccc(N2CCN(c3ccc(F)cc3)CC2)cc1)c1cc([N+](=O)[O-])cc([N+](=O)[O-])c1
half-life [2]: 13.6 h | MIC90 [1]: 0.0625 µg/mL (≈ 0.13 µM) | Cmax [3]: 15 ng/mL | Activity (Mus musculus): Non-Toxic | AUC(0-inf) [4]: 219 ng·h/mL | Tmax [5]: 1.08 h

O=C(NCc1ccc(N2CCC(C(F)(F)F)CC2)cc1)c1cc([N+](=O)[O-])cc(C(F)(F)F)c1
MIC90 [1]: 0.0625 µg/mL (≈ 0.131 µM)

O=C(NCc1ccc(N2CCCCC2)cc1)c1cc([N+](=O)[O-])cc([N+](=O)[O-])c1
MIC90 [1]: 2 µg/mL (≈ 5.2 µM)

O=C(NCc1ccc(N2CCCCC2)cc1)c1cc([N+](=O)[O-])cc(C(F)(F)F)c1
MIC90 [1]: 0.25 µg/mL (≈ 0.614 µM)

O=C(NCc1ccc(N2CCSCC2)cc1)c1cc([N+](=O)[O-])cc(C(F)(F)F)c1
MIC90 [1]: 0.125 µg/mL (≈ 0.294 µM)

O=C(NCc1ccc(N2CCC(C(F)(F)F)CC2)cc1)c1cc([N+](=O)[O-])cc([N+](=O)[O-])c1
half-life [2]: 3.63 h | MIC90 [1]: 0.0625 µg/mL (≈ 0.138 µM) | Cmax [3]: 1720 ng/mL | Activity (Mus musculus): Non-Toxic | AUC(0-inf) [4]: 5600 ng·h/mL | Tmax [5]: 0.92 h

O=C(NCc1ccc(N2CCN(c3ccncc3)CC2)cc1)c1cc([N+](=O)[O-])cc(C(F)(F)F)c1
MIC90 [1]: 8 µg/mL (≈ 16.5 µM)

O=C(NCc1ccc(N2CCSCC2)cc1)c1cc([N+](=O)[O-])cc([N+](=O)[O-])c1
half-life [2]: 3.3 h | MIC90 [1]: 0.0625 µg/mL (≈ 0.155 µM) | Cmax [3]: 19 ng/mL | Activity (Mus musculus): Non-Toxic | AUC(0-inf) [4]: 41.1 ng·h/mL | Tmax [5]: 2.75 h

CO[C@H]1/C=C/O[C@@]2(C)Oc3c(C)c(O)c4c(O)c(c(/C=N/N5CCN(C)CC5)c(O)c4c3C2=O)NC(=O)/C(C)=C\C=C\[C@H](C)[C@H](O)[C@@H](C)[C@@H](O)[C@@H](C)[C@H](OC(C)=O)[C@@H]1C [RIFAMPIN]
MIC90 [1]: 0.0781 µg/mL (≈ 0.0949 µM)

O=C(NCc1ccc(N2CCN(c3ccccn3)CC2)cc1)c1cc([N+](=O)[O-])cc([N+](=O)[O-])c1
MIC90 [1]: 1 µg/mL (≈ 2.16 µM)

O=C(NCc1ccc(N2CCN(c3ccc(F)cc3)CC2)cc1)c1cc([N+](=O)[O-])cc(C(F)(F)F)c1
MIC90 [1]: 0.5 µg/mL (≈ 0.995 µM)

O=C(NCc1ccc(N2CCN(c3ccccn3)CC2)cc1)c1cc([N+](=O)[O-])cc(C(F)(F)F)c1
MIC90 [1]: 1 µg/mL (≈ 2.06 µM)

O=C(NCCN1CCN(c2ccccc2)CC1)c1cc([N+](=O)[O-])cc(C(F)(F)F)c1
Activity [1]: Active
